In ChEMBL document CHEMBL3352174, “Identification of a New RXRα Antagonist Targeting the Coregulator-Binding Site” (ACS Med Chem Lett, 2014):
Activity calls are given as the source filed them. The rule behind the calls is not given here.

Tests used:
[1] = biological target: T1, Retinoic acid receptor RXR-alpha (Homo sapiens) (UniProt P19793); test: Antagonist activity against RXRalpha in TNFalpha-stimulated human A549 cells assessed as inhibition of AKT phosphorylation at 5 and 10 uM pre-treated for 24 hrs before TNFalpha addition in presence of RXRalpha siRNA by Western blotting method; format: cell-based
T1 sequence (whole entry): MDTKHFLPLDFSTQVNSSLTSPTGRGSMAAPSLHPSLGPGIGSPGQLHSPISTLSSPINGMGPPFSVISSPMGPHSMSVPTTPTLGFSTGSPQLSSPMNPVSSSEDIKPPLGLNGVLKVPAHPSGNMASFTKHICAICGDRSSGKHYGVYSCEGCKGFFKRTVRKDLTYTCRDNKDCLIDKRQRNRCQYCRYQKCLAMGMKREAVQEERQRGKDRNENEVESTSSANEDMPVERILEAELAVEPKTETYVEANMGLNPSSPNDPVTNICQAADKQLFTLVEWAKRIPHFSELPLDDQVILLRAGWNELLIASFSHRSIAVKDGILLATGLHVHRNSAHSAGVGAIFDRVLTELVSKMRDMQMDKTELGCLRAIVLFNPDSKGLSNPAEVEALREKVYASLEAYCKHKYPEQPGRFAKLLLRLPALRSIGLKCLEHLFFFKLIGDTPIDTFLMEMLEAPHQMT
Procedure, shortened: (§1)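 A549 cells were transfected with RXRα siRNA or control siRNA for 48 h. They were then treated with compound for 24 h, followed by TNFα (20 ng/mL) for 30 min. Lysates were analyzed by Western blot for AKT activation and PARP cleavage.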

A549 = test: Induction of apoptosis in TNFalpha-stimulated human A549 cells assessed as PARP cleavage at 5 and 10 uM pre-treated for 24 hrs before TNFalpha addition in presence of RXRalpha siRNA by immunoblotting method; format: functional, cell-based; procedure, shortened: as §1
[2] = biological target: T1, Retinoic acid receptor RXR-alpha (Homo sapiens); test: Antagonist activity against RXRalpha in TNFalpha-stimulated human A549 cells assessed as inhibition of AKT phosphorylation at 5 and 10 uM pre-treated for 24 hrs before TNFalpha addition by Western blotting method; format: cell-based
Procedure, shortened: (§2)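 A549 or HepG2 cells were exposed to compound for 24 h, then with or without TNFα (20 ng/mL) for 30 min more. Lysates were immunoblotted for AKT activation. One of three to five similar experiments shown.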

[3] = biological target: T1, Retinoic acid receptor RXR-alpha (Homo sapiens); test: Antagonist activity against RXRalpha in human colon cancer cells assessed as inhibition of AKT phosphorylation at 5 and 10 uM after 24 hrs by Western blotting method; format: cell-based; conditions: Cancer cell lines
[4] = biological target: T2, Retinoic acid receptor RXR-alpha (Homo sapiens, UniProt P19793); test: Antagonist activity against Myc-tagged RXRalpha ligand binding domain (unknown origin) expressed in human HEK293T cells assessed as inhibition of 9-cis-RA-induced receptor transactivation after 18 hrs by luciferase reporter gene based mammalian one-hybrid assay; format: cell-based, HEK-293T
T2 sequence (P19793 whole entry): T1 sequence (whole entry)
Procedure, shortened: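 HEK293T cells co-transfected with pG5-Luc and pBind-RXRα-LBD. […] Luciferase reporter activity measured. Mean ± SD.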

[5] = biological target: T1, Retinoic acid receptor RXR-alpha (Homo sapiens); test: Antagonist activity against Myc-tagged RXRalpha ligand binding domain (unknown origin) expressed in human MCF7 cells assessed as inhibition of 9-cis-RA-induced receptor transactivation at 10 uM after 18 hrs by luciferase reporter gene based mammalian one-hybrid assay; format: cell-based
Procedure, shortened: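 MCF-7 cells co-transfected with pG5-Luc reporter and pBind-RXRα-LBD. […] Read-out was dual-luciferase, with firefly normalized to Renilla for transfection efficiency. Single-concentration tests used 10 μM. Mean ± SD.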

[6] = biological target: T1, Retinoic acid receptor RXR-alpha (Homo sapiens); test: Antagonist activity against RXRalpha delta80 mutant (unknown origin) expressed in human A549 cells assessed as reduction in TNFalpha-induced interaction of Myc-tagged RXRalpha- delta80 with p85alpha by co-immunoprecipitation assay; format: cell-based
Procedure, shortened: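 A549 cells were transfected with Myc-RXRα-Δ80 (truncated RXRα mimic) and treated with or without TNFα and/or compound. Anti-Myc immunoprecipitates were immunoblotted for endogenous p85α and Myc-RXRα-Δ80. One of three to five similar experiments shown.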

[7] = biological target: Retinoic acid receptor RXR-alpha/oxysterols receptor LXR-alpha (Homo sapiens) (UniProt P19793+Q13133); test: Antagonist activity against RXRalpha/LXRalpha ligand binding domain (unknown origin) expressed in human HEK293T cells assessed as inhibition of 9-cis-RA/T09-induced receptor transactivation at 2 and 10 uM after 18 hrs by luciferase reporter gene based mammalian one-hybrid assay; format: cell-based; conditions: HEK-293T
[8] = biological target: Retinoic acid receptor alpha/Retinoid X receptor alpha (Homo sapiens) (UniProt P10276+P19793); test: Antagonist activity against RXRalpha/RARalpha ligand binding domain (unknown origin) expressed in human HEK293T cells assessed as inhibition of 9-cis-RA/T09-induced receptor transactivation at 2 and 10 uM after 18 hrs by luciferase reporter gene based mammalian one-hybrid assay; format: cell-based; conditions: HEK-293T
[9] = biological target: T1, Retinoic acid receptor RXR-alpha (Homo sapiens); test: Antagonist activity against RXRalpha in human HepG2 cells assessed as inhibition of AKT phosphorylation at 5 and 10 uM after 24 hrs by Western blotting method; format: cell-based; procedure, shortened: as §2
[10] = biological target: Nuclear receptor subfamily 4immunitygroup A member 1 (Homo sapiens) (UniProt P22736); test: Antagonist activity against Nur77 ligand binding domain (unknown origin) expressed in human MCF7 cells assessed as inhibition of all-trans-RA-induced receptor transactivation at 10 uM after 18 hrs by luciferase reporter gene based mammalian one-hybrid assay; format: cell-based
Nuclear receptor subfamily 4immunitygroup A member 1 (Homo sapiens), sequence (P22736 whole entry, the tested form may be a part): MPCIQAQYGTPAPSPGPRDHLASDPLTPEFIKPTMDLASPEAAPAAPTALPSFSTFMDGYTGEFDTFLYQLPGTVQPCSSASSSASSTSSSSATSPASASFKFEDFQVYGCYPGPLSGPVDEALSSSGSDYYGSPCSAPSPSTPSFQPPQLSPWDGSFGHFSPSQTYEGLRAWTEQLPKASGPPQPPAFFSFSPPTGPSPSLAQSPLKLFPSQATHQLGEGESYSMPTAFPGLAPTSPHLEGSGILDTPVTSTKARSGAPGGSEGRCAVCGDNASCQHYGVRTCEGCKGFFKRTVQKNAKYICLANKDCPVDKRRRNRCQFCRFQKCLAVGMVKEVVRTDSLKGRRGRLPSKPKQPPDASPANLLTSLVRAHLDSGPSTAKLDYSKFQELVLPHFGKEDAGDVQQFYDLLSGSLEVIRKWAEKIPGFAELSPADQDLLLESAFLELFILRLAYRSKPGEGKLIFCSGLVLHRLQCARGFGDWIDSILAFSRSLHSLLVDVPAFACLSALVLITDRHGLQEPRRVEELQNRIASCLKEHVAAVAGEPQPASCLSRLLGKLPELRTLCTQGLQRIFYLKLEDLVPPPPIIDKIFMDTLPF
Procedure, shortened: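 MCF-7 cells co-transfected with pG5-Luc and the pBind-LBD fusion: Nur77, RARγ or ER. Agonists were all-trans-RA 10⁻⁷ M for RARγ and Nur77, and propyl pyrazole triol 10 μM for ER. Compound at 10 μM for 18 h. Dual-luciferase read-out normalized to Renilla. Mean ± SD.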

HepG2 = test: Induction of apoptosis in human HepG2 cells assessed as PARP cleavage at 5 and 10 uM by immunoblotting method; format: functional, cell-based
Procedure, shortened: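 A549 or HepG2 cells were treated with compound for 24 h, with or without subsequent TNFα (20 ng/mL) for 30 min. Lysates were immunoblotted for PARP cleavage as the apoptosis marker. One of three to five similar experiments shown.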

[11] = biological target: T1, Retinoic acid receptor RXR-alpha (Homo sapiens); test: Antagonist activity against RXRalpha in human A549 cells assessed as inhibition of AKT phosphorylation at 5 and 10 uM after 24 hrs by Western blotting method; format: cell-based; procedure, shortened: as §2

With `Cc1cc(=O)oc2c(/C=N/NC(=O)CSc3nc4ccccc4s3)c(O)ccc12` the inhibition [1] was “inactive”, the Activity (A549) was “inactive” and the inhibition [2] was “Active”. For the same compound, the inhibition [3] was “Active”, the IC50 [4] was 2450 nM and the inhibition [5] was “Active”. The inhibition [6] was “Active”, the inhibition [7] was “inactive” and the inhibition [8] was “inactive”. For the same compound, the inhibition [9] was “Dose-dependent effect”, the inhibition [10] was “inactive” and the Activity (HepG2) was “Active”. For the same compound, the inhibition [11] was “Dose-dependent effect”.
